Drawing on ChEMBL document CHEMBL1122166, “Beta-adrenergic blocking agents. 22. 1-Phenoxy-3-[[(substituted-amido) alkyl]amino]-2-propanols” (J Med Chem, 1982), this text covers ED50 and inhibition for 43 molecules.

The target of the first assay is T1, Adrenergic receptor beta (Homo sapiens) (UniProt P08588+P07550+P13945). In words: In vivo beta adrenergic receptor blocking potency was determined by inhibition of tachycardia produced by isoproterenol (0.2 mg/kg iv) in cat preparation. It is filed as functional, organism-based. Conditions: Felis catus; in the assay text read “0.2 µg/kg iv” for “0.2 mg/kg iv”; target entry is the homologue from another species. An outline of the steps:
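Test agent infused over 30 min at three to five dose levels. Challenge was a submaximal isoproterenol dose (0.2 μg/kg iv). Mean log values were taken from two or three tests, with standard errors of the means.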
As usually defined, the ED50 is the dose at which the effect has come halfway, by size or by number of responders. Take `CC(C)NC(=O)NCCNCC(O)COc1ccccc1` (stereo unspecified): the ED50 came out at 0.099 mg/kg.
With `CC(C)S(=O)(=O)NCCNCC(O)COc1ccccc1` (stereo unspecified), it took a dose of 0.008 mg/kg to reach the 50% effect level (ED50).
Same read-out and setting: to `CC(CNC(=O)C(C)C)NCC(O)COc1ccccc1` (stereo unspecified) belongs 0.005 mg/kg; to `CC(CNC(=O)Cc1ccccc1)NCC(O)COc1ccccc1` (stereo unspecified), 0.003 mg/kg; to `O=C(Cc1ccccc1)NCCNCC(O)COc1ccccc1` (stereo unspecified), 0.029 mg/kg.
Turning to `O=C(NCCNCC(O)COc1ccccc1)c1ccccc1Cl` (stereo unspecified), the median effective dose (ED50) stood at 0.161 mg/kg.
For the molecule `CC(C)(OC(=O)NCCNCC(O)COc1ccccc1)c1ccc(Cl)cc1` (stereo unspecified), the ED50 amounted to 0.078 mg/kg.
On to `CCCCCC(=O)NCCNCC(O)COc1ccccc1` (stereo unspecified), for which the ED50 is 0.159 mg/kg.
In turn, `N#Cc1ccccc1OCC(O)CNCCNC(N)=O` (stereo unspecified) showed an ED50 of 0.06 mg/kg.
Consider `CCCCCCCCC(=O)NCCNCC(O)COc1ccccc1` (stereo unspecified), for which the 50% effective dose (ED50) amounted to 0.84 mg/kg.
Consider `O=C(NCCNCC(O)COc1ccccc1[N+](=O)[O-])Nc1ccccc1` (stereo unspecified), for which the median effective dose (ED50) was found to be 0.052 mg/kg.
In turn, `CC(=O)NCCNCC(O)COc1ccccc1` (stereo unspecified) yielded an ED50 of 0.015 mg/kg.
Still for that read-out and setting: with `NC(=O)NCCNCC(O)COc1ccccc1` (stereo unspecified) the figure was 0.012 mg/kg.
`CNC(=O)NCCNCC(O)COc1ccccc1C#N` (stereo unspecified) came in with a 50% effective dose (ED50) of 0.044 mg/kg.
The molecule `O=C(Cc1ccc(Cl)cc1)NCCNCC(O)COc1ccccc1` (stereo unspecified) yielded an ED50 of 0.017 mg/kg.
`CC(C)(CNC(=O)Cc1ccccc1)NCC(O)COc1ccccc1` (stereo unspecified): it took a dose of 0.011 mg/kg to reach the 50% effect level (ED50).
Molecule `N#Cc1ccccc1OCC(O)CNCCNC(=O)Nc1ccccc1[N+](=O)[O-]` (stereo unspecified) registered an ED50 of 0.097 mg/kg.
With `CC(C)(C)C(=O)NCCNCC(O)COc1ccccc1[N+](=O)[O-]` (stereo unspecified), the median effective dose (ED50) is 0.011 mg/kg.
The molecule `COCC(=O)NCCNCC(O)COc1ccccc1` (stereo unspecified) had an ED50 of 0.016 mg/kg.
Regarding `CC(CNC(=O)Cc1ccccc1)NCC(O)COc1ccccc1C#N` (stereo unspecified), the ED50 came out at 0.004 mg/kg.
On to `CCCCNC(=O)NCCNCC(O)COc1ccccc1C#N` (stereo unspecified), for which it took a dose of 0.304 mg/kg to reach the 50% effect level (ED50).
As for `CCCCCC(=O)NCC(C)NCC(O)COc1ccccc1` (stereo unspecified), the ED50 came out at 0.005 mg/kg.
Consider `CS(=O)(=O)NCCNCC(O)COc1ccccc1` (stereo unspecified), for which it took a dose of 0.039 mg/kg to reach the 50% effect level (ED50).
Still for that read-out and setting: with `O=C(NCCNCC(O)COc1ccccc1)c1cc(O)ccc1O` (stereo unspecified) the figure was 0.616 mg/kg; with `O=C(COc1ccccc1)NCCNCC(O)COc1ccccc1` (stereo unspecified), 0.038 mg/kg.

The assay is the same for the next values; noted with them: Felis catus; target entry is the homologue from another species; in the assay text read “0.2 µg/kg iv” for “0.2 mg/kg iv”.
In turn, `CC(=O)NCCCCCCNCC(O)COc1ccccc1` (stereo unspecified) showed an ED50 of 0.044 mg/kg.
As for `CN(C)c1ccccc1C(=O)NCCNCC(O)COc1ccccc1` (stereo unspecified), the ED50 stood at 0.465 mg/kg.
`O=C(NCCNCC(O)COc1ccccc1Cl)Nc1ccccc1` (stereo unspecified) had an ED50 of 0.037 mg/kg.
`CCCCNC(=O)NCCNCC(O)COc1ccccc1` (stereo unspecified) had an ED50 of 0.022 mg/kg.
Take `CC(C)NC(=O)NCCNCC(O)COc1ccccc1C#N` (stereo unspecified): the 50% effect level (ED50) was put at a dose of 0.168 mg/kg.
On the same count and under the same terms, with `C=CCOc1ccccc1OCC(O)CNC(C)CNC(=O)Cc1ccccc1` (stereo unspecified) the figure was 0.019 mg/kg; with `O=C(NCCNCC(O)COc1ccccc1)C1CC1` (stereo unspecified), 0.022 mg/kg; with `CC(C)C(=O)NCCNCC(O)COc1ccccc1[N+](=O)[O-]` (stereo unspecified), 0.006 mg/kg.
On the same count and under the same terms, with `C=CCOc1ccccc1OCC(O)CNCCNC(=O)Nc1ccccc1` (stereo unspecified) the figure was 0.037 mg/kg; with `O=C(NCCNCC(O)COc1ccccc1)C1CCCCC1` (stereo unspecified), 0.02 mg/kg; with `CC(C)C(=O)NCC(C)(C)NCC(O)COc1ccccc1` (stereo unspecified), 0.003 mg/kg.
Still for that read-out and setting: with `O=C(NCCNCC(O)COc1ccccc1)c1ccc(O)c(O)c1` (stereo unspecified) the figure was 0.014 mg/kg; with `C=CCNC(=O)NCCNCC(O)COc1ccccc1` (stereo unspecified), 0.024 mg/kg; with `CCNC(=O)NCCNCC(O)COc1ccccc1` (stereo unspecified), 0.024 mg/kg.
Take `CC(CNC(=O)Cc1ccccc1Cl)NCC(O)COc1ccccc1[N+](=O)[O-]` (stereo unspecified): it took a dose of 0.007 mg/kg to reach the 50% effect level (ED50).

The target of the next assay is T1, Adrenergic receptor beta (Homo sapiens). In words: In vivo beta adrenergic receptor blocking potency was determined by inhibition of depressor response produced by isoproterenol (0.2 mg/kg iv) in cat preparation. It is filed as functional, organism-based. The following applies: Felis catus; in the assay text read “0.2 µg/kg iv” for “0.2 mg/kg iv”; target entry is the homologue from another species. An outline of the steps: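 Test agent infused over 30 min at three to five dose levels against a submaximal isoproterenol challenge (0.2 μg/kg iv). The percent blockade of the isoproterenol vasodepressor response was estimated at the dose level derived from the tachycardia inhibition estimate.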
What is called inhibition is the share of the control response that was lost under treatment. A high value points to a response far below the control. Consider `CN(C)c1ccccc1C(=O)NCCNCC(O)COc1ccccc1` (stereo unspecified), for which the inhibition came out at 0%.
`O=C(Cc1ccccc1)NCCNCC(O)COc1ccccc1` (stereo unspecified) displayed an inhibition of 0%.
Take `O=C(NCCNCC(O)COc1ccccc1)c1ccccc1Cl` (stereo unspecified): the inhibition was 0%.
Still for that read-out and setting: with `CC(C)(OC(=O)NCCNCC(O)COc1ccccc1)c1ccc(Cl)cc1` (stereo unspecified) the figure was 25%; with `O=C(NCCNCC(O)COc1ccccc1Cl)Nc1ccccc1` (stereo unspecified), 4%.
Still for that read-out and setting: to `CCCCNC(=O)NCCNCC(O)COc1ccccc1` (stereo unspecified) belongs 8%.
In turn, `Cc1c(N)cc(S(=O)(=O)NCCNCC(O)COc2ccccc2)cc1[N+](=O)[O-]` (stereo unspecified) returned an inhibition of 34%.
Consider `O=C(NCCNCC(O)COc1ccccc1[N+](=O)[O-])Nc1ccccc1` (stereo unspecified), for which the inhibition came to 14%.
Still for that read-out and setting: with `O=C(NCCNCC(O)COc1ccccc1)C1CC1` (stereo unspecified) the figure was 0%; with `CC(=O)NCCNCC(O)COc1ccccc1` (stereo unspecified), 7%; with `NC(=O)NCCNCC(O)COc1ccccc1` (stereo unspecified), 0%.
The same measure, in the same setting: with `CNC(=O)NCCNCC(O)COc1ccccc1C#N` (stereo unspecified) the figure was 18%.
In turn, `O=C(NCCNCC(O)COc1ccccc1)C1CCCCC1` (stereo unspecified) returned an inhibition of 0%.
In turn, `N#Cc1ccccc1OCC(O)CNCCNC(=O)Nc1ccccc1[N+](=O)[O-]` (stereo unspecified) returned an inhibition of 11%.
On the same count and under the same terms, with `CC(C)C(=O)NCCCNCC(O)COc1ccccc1` (stereo unspecified) the figure was 0%; with `COCC(=O)NCCNCC(O)COc1ccccc1` (stereo unspecified), 0%; with `CC(CNC(=O)Cc1ccccc1)NCC(O)COc1ccccc1C#N` (stereo unspecified), 10%.
In the case of `CCCCNC(=O)NCCNCC(O)COc1ccccc1C#N` (stereo unspecified), the inhibition turned out to be 0%.
With `CCCCCC(=O)NCC(C)NCC(O)COc1ccccc1` (stereo unspecified), the inhibition worked out at 0%.
Still for that read-out and setting: with `C=CCNC(=O)NCCNCC(O)COc1ccccc1` (stereo unspecified) the figure was 5%; with `CS(=O)(=O)NCCNCC(O)COc1ccccc1` (stereo unspecified), 0%.
As for `O=C(NCCNCC(O)COc1ccccc1)c1cc(O)ccc1O` (stereo unspecified), the inhibition turned out to be 0%.
Same read-out and setting: to `CC(CNC(=O)Cc1ccccc1Cl)NCC(O)COc1ccccc1[N+](=O)[O-]` (stereo unspecified) belongs 34%.

Staying with this assay, now noted: Felis catus; target entry is the homologue from another species; in the assay text read “0.2 µg/kg iv” for “0.2 mg/kg iv”.
Molecule `CC(C)NC(=O)NCCNCC(O)COc1ccccc1` (stereo unspecified) came in with an inhibition of 0%.
For the molecule `CC(C)S(=O)(=O)NCCNCC(O)COc1ccccc1` (stereo unspecified), the inhibition is 9%.
As for `CC(=O)NCCCCCCNCC(O)COc1ccccc1` (stereo unspecified), the inhibition came to 16%.
For the molecule `CC(CNC(=O)C(C)C)NCC(O)COc1ccccc1` (stereo unspecified), the inhibition is 37%.
In turn, `CC(CNC(=O)Cc1ccccc1)NCC(O)COc1ccccc1` (stereo unspecified) gave an inhibition of 0%.
In turn, `CCCCCC(=O)NCCNCC(O)COc1ccccc1` (stereo unspecified) gave an inhibition of 0%.
In turn, `N#Cc1ccccc1OCC(O)CNCCNC(N)=O` (stereo unspecified) returned an inhibition of 21%.
Molecule `CC(C)NC(=O)NCCNCC(O)COc1ccccc1C#N` (stereo unspecified) returned an inhibition of 0%.
Consider `CCCCCCCCC(=O)NCCNCC(O)COc1ccccc1` (stereo unspecified), for which the inhibition was 3%.
On the same count and under the same terms, to `C=CCOc1ccccc1OCC(O)CNC(C)CNC(=O)Cc1ccccc1` (stereo unspecified) belongs 30%; to `CC(C)C(=O)NCCNCC(O)COc1ccccc1[N+](=O)[O-]` (stereo unspecified), 5%.
In the case of `C=CCOc1ccccc1OCC(O)CNCCNC(=O)Nc1ccccc1` (stereo unspecified), the inhibition came to 24%.
`O=C(NCCNCC(O)COc1ccccc1)NC1CCCCC1` (stereo unspecified): the inhibition stood at 6%.
Regarding `O=C(Cc1ccc(Cl)cc1)NCCNCC(O)COc1ccccc1` (stereo unspecified), the inhibition is 8%.
Consider `CC(C)(CNC(=O)Cc1ccccc1)NCC(O)COc1ccccc1` (stereo unspecified), for which the inhibition worked out at 0%.
Same read-out and setting: with `CC(C)C(=O)NCC(C)(C)NCC(O)COc1ccccc1` (stereo unspecified) the figure was 0%.
For the molecule `CC(C)(C)C(=O)NCCNCC(O)COc1ccccc1[N+](=O)[O-]` (stereo unspecified), the inhibition was 25%.
In turn, `O=C(NCCNCC(O)COc1ccccc1)c1ccc(O)c(O)c1` (stereo unspecified) returned an inhibition of 0%.
On the same count and under the same terms, with `CCNC(=O)NCCNCC(O)COc1ccccc1` (stereo unspecified) the figure was 0%; with `O=C(COc1ccccc1)NCCNCC(O)COc1ccccc1` (stereo unspecified), 0%.

For the next assay the target is unchanged. Description: In vivo beta adrenergic receptor blocking potency was determined by inhibition of tachycardia produced by isoproterenol (0.2 µg/kg iv) in cat preparation. Conditions: Felis catus; target entry is the homologue from another species.
Molecule `Cc1c(N)cc(S(=O)(=O)NCCNCC(O)COc2ccccc2)cc1[N+](=O)[O-]` (stereo unspecified) returned an ED50 of 0.217 mg/kg.
As for `O=C(NCCNCC(O)COc1ccccc1)NC1CCCCC1` (stereo unspecified), the 50% effect level (ED50) was put at a dose of 0.282 mg/kg.
As to `CC(C)C(=O)NCCCNCC(O)COc1ccccc1` (stereo unspecified), the ED50 was 0.21 mg/kg.
